Results from ChEMBL document CHEMBL4350976, “Sequence modification of heptapeptide selected by phage display as homing device for HT-29 colon cancer cells to improve the anti-tumour activity of drug delivery systems” (Eur J Med Chem, 2019).
Where a SMILES comes first, the peptide text is derived from it. The star is where a group is joined. X1 = COc1cccc2c1C(=O)c1c(O)c3c(c(O)c1C2=O)C[C@@](O)(/C(C)=N/OCC(=O)*)C[C@@H]3O[C@H]1C[C@H](N)[C@H](O)[C@H](C)O1

Legend:
[1] = Stability in serum free medium at 30 uM incubated for 3 hrs by LC/MS analysis
How it was run: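 Conjugates (30 μM) were incubated at 37 °C in serum-free medium. Samples were taken at 0 and 3 h, quenched with acetic acid, lyophilised, desalted on C18 spin columns and analysed by LC-MS.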

[2] = Stability in 2.5% fetal bovine serum containing medium assessed as drug decomposition measured as Dau=Aoa-LR-OH and H-RYVHLPYAT-NH2 metabolite formation with loss of sugar content at 30 uM measured after 24 hrs by LC/MS analysis; assay type: ADME, cell-free, Bos taurus; conditions: cattle
How it was run: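 Conjugates (30 μM) were incubated at 37 °C in medium containing 2.5% FBS. Samples were taken at 0, 3, 6 and 24 h, quenched with acetic acid, lyophilised, desalted on C18 spin columns and analysed by LC-MS. Cleavage products were identified by mass.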

[3] = test system: HT-29; assay: Cytostatic activity against human HT-29 cells preincubated for 24 hrs under serum free condition followed by compound washout and further incubation for 48 hrs in presence of serum by MTT assay; assay type: functional, cell-based
How it was run: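 HT-29 cells were exposed to the compound for 24 h, washed, and kept a further 48 h. Viability was read by MTT. Absorbances were normalized to untreated controls and fitted by nonlinear regression to dose-response curves to give IC50.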

[4] = Drug uptake in human HT-29 cells at 100 uM incubated for 3 hrs by flow cytometry; assay type: ADME, cell-based; conditions: ht-29, 3 h
How it was run: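 HT-29 cells were exposed to 100 µM conjugate for 3 h. Flow cytometry recorded the percentage of Dau-positive cells and the mean fluorescence intensity, in duplicate.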

[5] = Retention time of the compound using 0.1% TFA in water and 0.1% TFA in acetonitrile-water (80:20 v/v) as eluents by RP-HPLC analysis; assay type: physicochemical
How it was run: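 Analytical RP-HPLC. Eluent A was 0.1% TFA in water and eluent B was 0.1% TFA in acetonitrile-water (80:20, v/v). Gradient: 0% B held to 5 min, then to 90% B at 50 min. Flow 1 mL/min, detection at 220 nm. The column was a Phenomenex Aeris Peptide XB-C18 (250×4.6 mm, 3.6 μm) or a Nucleosil C18 (5 μm, 100 Å, 250×4.6 mm), depending on the conjugate series.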

[6] = Drug uptake in human HT-29 cells at 50 uM after 90 mins by fluorescence based confocal microscopic analysis; assay type: ADME, cell-based; conditions: ht-29, 1.5 h
How it was run: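 HT-29 cells were incubated with 50 µM compound in RPMI for 90 min. Imaging was by confocal microscopy, with Dau detected at 550–600 nm emission.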

Structure (SMILES): COc1cccc2c1C(=O)c1c(O)c3c(c(O)c1C2=O)C[C@@](O)(/C(C)=N/OCC(=O)N[C@@H](CC(C)C)C(=O)N[C@@H](CCCNC(=N)N)C(=O)N[C@@H](CCCNC(=N)N)C(=O)N[C@@H](Cc1ccc(O)cc1)C(=O)N[C@H](C(=O)N[C@@H](Cc1cnc[nH]1)C(=O)N[C@@H](CC(C)C)C(=O)N1CCC[C@H]1C(=O)N[C@@H](Cc1ccc(O)cc1)C(=O)N[C@@H](C)C(=O)N[C@H](C(N)=O)[C@@H](C)O)C(C)C)C[C@@H]3O[C@H]1C[C@H](N)[C@H](O)[C@H](C)O1 (X1-LRRYVHLPYAT-NH2)
- Stability [1]: Stable
- Stability [2]: Unstable
- IC50 [3]: > 50 µM
- Drug uptake [4]: Not Active
- Retention time [5]: 31.2 to 31.3 min
- Drug uptake [6]: Not Active
